According to ChEMBL document CHEMBL3046072, “Plant P5C reductase as a new target for aminomethylenebisphosphonates” (J Agric Food Chem, 2007):

target: T1, Pyrroline-5-carboxylate reductase (Arabidopsis thaliana, UniProt P54904); test: Noncompetitive inhibition of Arabidopsis thaliana P5C reductase by Lineweaver-Burk plot in presence of NADPH; conditions: not given
T1 sequence (P54904 whole entry): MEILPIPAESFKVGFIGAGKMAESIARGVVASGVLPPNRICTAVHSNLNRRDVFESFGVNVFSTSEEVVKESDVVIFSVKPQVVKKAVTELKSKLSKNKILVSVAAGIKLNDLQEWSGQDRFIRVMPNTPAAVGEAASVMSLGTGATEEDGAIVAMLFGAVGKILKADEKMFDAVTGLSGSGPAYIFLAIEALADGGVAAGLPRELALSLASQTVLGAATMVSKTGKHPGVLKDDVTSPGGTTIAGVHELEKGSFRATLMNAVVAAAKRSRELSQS

| SMILES | Ki [µM] |
| --- | --- |
| O=P(O)(O)C(Nc1cc(Cl)cc(Cl)c1)P(=O)(O)O [(3,5-DICHLOROPHENYLAMINO)METHYLENEDIPHOSPHONIC ACID] | 230 |

target: T1, Pyrroline-5-carboxylate reductase; test: Uncompetitive inhibition of Arabidopsis thaliana P5C reductase by Dixon plot; conditions: not given

| SMILES | Ki [µM] |
| --- | --- |
| O=P(O)(O)C(Nc1cc(Cl)cc(Cl)c1)P(=O)(O)O [(3,5-DICHLOROPHENYLAMINO)METHYLENEDIPHOSPHONIC ACID] | 10.3 |

target: T1, Pyrroline-5-carboxylate reductase; test: Noncompetitive inhibition of Arabidopsis thaliana P5C reductase by Lineweaver-Burk plot; conditions: not given

| SMILES | Ki [µM] |
| --- | --- |
| O=P(O)(O)C(Nc1cc(Cl)cc(Cl)c1)P(=O)(O)O [(3,5-DICHLOROPHENYLAMINO)METHYLENEDIPHOSPHONIC ACID] | 199 |

target: T1, Pyrroline-5-carboxylate reductase; test: Inhibition of Arabidopsis thaliana P5C reductase catalytic activity; conditions: read-out: I50
Procedure, shortened: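 P5C reductase partially purified from A. thaliana Columbia suspension-cultured cells by ammonium sulfate cut and two DEAE-Sephacel steps. Assay at 35 °C: 100 mM Tris-HCl pH 8.0, 0.1 mM MgCl2, 2 mM DL-P5C, 0.25 mM NADH. Read as NADH oxidation at 340 nm, or as P5C loss by ninhydrin at 535 nm. Inhibitor neutralised to pH 7.4, tested over 0.010–5 mM. I50 from regression of % control activity versus log concentration.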

| SMILES | IC50 [µM] |
| --- | --- |
| NC(P(=O)(O)O)P(=O)(O)O [AMINOMETHYLENEBISPHOSPHONIC ACID] | 44 |
| Cc1nc(NC(P(=O)(O)O)P(=O)(O)O)c(Br)cc1Br | 300 |

target: T2, Pyrroline-5-carboxylate reductase (Arabidopsis thaliana) (UniProt P54904); test: Inhibition of Arabidopsis thaliana P5C reductase catalytic activity assessed as […] at 535 nm OD at 0.5 mM by P5C utilization assay; design: scale not given: the % may be the effect or the level left; conditions: not given
T2 sequence (whole entry): T1 sequence (P54904 whole entry)
Procedure, shortened: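 The partially purified Arabidopsis enzyme was run in the same Tris pH 8.0/MgCl2/DL-P5C/NADH mix with compound at 0.5 mM, at 35 °C. Aliquots taken every 40 s received Na acetate and 0.15% ninhydrin in acetic acid, then 10 min at 55 °C. Residual P5C was read at 535 nm (ε 4600 M⁻¹ cm⁻¹). At least three replicates; activity given as % of untreated control.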

| SMILES | Activity [%] |
| --- | --- |
| O=P(O)(O)C(NCc1ccccc1)P(=O)(O)O | 100 |
| O=P(O)(O)C(NCCc1ccc(O)cc1)P(=O)(O)O | 94.4 |
| O=P(O)(O)C(Nc1ccncc1)P(=O)(O)O | 101 |
| Cc1ccc(NC(P(=O)(O)O)P(=O)(O)O)cc1 | 98.2 |
| O=P(O)(O)C(Nc1ccccc1)P(=O)(O)O | 114 |
| NC(P(=O)(O)O)P(=O)(O)O [AMINOMETHYLENEBISPHOSPHONIC ACID] | 84.6 |
| O=P(O)(O)C(Nc1cc(Cl)cc(Cl)c1)P(=O)(O)O [(3,5-DICHLOROPHENYLAMINO)METHYLENEDIPHOSPHONIC ACID] | 28 |
| O=C(O)c1cccc(NC(P(=O)(O)O)P(=O)(O)O)c1 | 92.4 |
| O=P(O)(O)C(NCc1ccccn1)P(=O)(O)O | 92.9 |
| O=[N+]([O-])c1cccc(NC(P(=O)(O)O)P(=O)(O)O)c1 | 96.4 |
| Cc1ccccc1CNC(P(=O)(O)O)P(=O)(O)O | 96.9 |
| O=P(O)(O)C(NC1CCCCC1)P(=O)(O)O | 93.8 |
| Cc1nc(NC(P(=O)(O)O)P(=O)(O)O)c(Br)cc1Br | 54.8 |

Second part, the compound after the results:

| Activity [%] | SMILES |
| --- | --- |
| 100 | O=P(O)(O)C(Nc1ccc(Br)cn1)P(=O)(O)O |
| 106 | Cc1ccnc(NC(P(=O)(O)O)P(=O)(O)O)c1 |
| 97.9 | O=P(O)(O)C(Nc1ccnc(Cl)c1)P(=O)(O)O |
| 89.9 | O=P(O)(O)C(Nc1ccc(I)cn1)P(=O)(O)O |
| 91.7 | O=P(O)(O)C(Nc1ncccn1)P(=O)(O)O |
| 94.1 | O=C(O)c1cccnc1NC(P(=O)(O)O)P(=O)(O)O |
| 97 | O=P(O)(O)C(Nc1ncc(Cl)cc1Cl)P(=O)(O)O |
| 92.4 | O=P(O)(O)C(Nc1ccc(Cl)cn1)P(=O)(O)O |
| 103 | Cc1cccc(NC(P(=O)(O)O)P(=O)(O)O)n1 |
| 99.8 | O=P(O)(O)C(Nc1ncc(Br)cc1Br)P(=O)(O)O |
| 102 | O=P(O)(O)C(Nc1cccnc1)P(=O)(O)O |
| 104 | O=P(O)(O)C(Nc1ccccn1)P(=O)(O)O |
| 94.9 | O=P(O)(O)C(Nc1ccc(Cl)nc1)P(=O)(O)O |

target: 3-phosphoshikimate 1-carboxyvinyltransferase (Nicotiana tabacum); test: Inhibition of EPSP synthase in Nicotiana tabacum (tobacco) cells; conditions: read-out: I50

| SMILES | IC50 [µM] |
| --- | --- |
| O=P(O)(O)C(Nc1cc(Cl)cc(Cl)c1)P(=O)(O)O [(3,5-DICHLOROPHENYLAMINO)METHYLENEDIPHOSPHONIC ACID] | 30 |

target: 3-phosphoshikimate 1-carboxyvinyltransferase (Spinacia oleracea); test: Inhibition of Spinacia oleracea (spinach) EPSP synthase activity; conditions: read-out: I50

| SMILES | IC50 [µM] |
| --- | --- |
| O=P(O)(O)C(Nc1cc(Cl)cc(Cl)c1)P(=O)(O)O [(3,5-DICHLOROPHENYLAMINO)METHYLENEDIPHOSPHONIC ACID] | 30 |

target: T2, Pyrroline-5-carboxylate reductase (Arabidopsis thaliana); test: Inhibition of Arabidopsis thaliana P5C reductase catalytic activity assessed as inhibition of NADH oxidation at 340 nm OD at 0.2 mM by NADH oxidation assay; design: scale not given: the % may be the effect or the level left; conditions: not given

| SMILES | Activity [%] |
| --- | --- |
| O=P(O)(O)C(NCc1ccccc1)P(=O)(O)O | 98.5 |
| O=P(O)(O)C(NCCc1ccc(O)cc1)P(=O)(O)O | 105 |
| O=P(O)(O)C(Nc1ccncc1)P(=O)(O)O | 115 |
| Cc1ccc(NC(P(=O)(O)O)P(=O)(O)O)cc1 | 110 |
| O=P(O)(O)C(Nc1ccccc1)P(=O)(O)O | 98.3 |
| NC(P(=O)(O)O)P(=O)(O)O [AMINOMETHYLENEBISPHOSPHONIC ACID] | 106 |
| O=P(O)(O)C(Nc1cc(Cl)cc(Cl)c1)P(=O)(O)O [(3,5-DICHLOROPHENYLAMINO)METHYLENEDIPHOSPHONIC ACID] | 37.7 |
| O=C(O)c1cccc(NC(P(=O)(O)O)P(=O)(O)O)c1 | 95 |
| O=P(O)(O)C(NCc1ccccn1)P(=O)(O)O | 118 |
| O=[N+]([O-])c1cccc(NC(P(=O)(O)O)P(=O)(O)O)c1 | 102 |
| Cc1ccccc1CNC(P(=O)(O)O)P(=O)(O)O | 109 |
| O=P(O)(O)C(NC1CCCCC1)P(=O)(O)O | 108 |
| Cc1nc(NC(P(=O)(O)O)P(=O)(O)O)c(Br)cc1Br | 66.1 |

The remaining lines, values ahead:

| Activity [%] | SMILES |
| --- | --- |
| 104 | O=P(O)(O)C(Nc1ccc(Br)cn1)P(=O)(O)O |
| 106 | Cc1ccnc(NC(P(=O)(O)O)P(=O)(O)O)c1 |
| 91.2 | O=P(O)(O)C(Nc1ccnc(Cl)c1)P(=O)(O)O |
| 106 | O=P(O)(O)C(Nc1ccc(I)cn1)P(=O)(O)O |
| 110 | O=P(O)(O)C(Nc1ncccn1)P(=O)(O)O |
| 96.3 | O=C(O)c1cccnc1NC(P(=O)(O)O)P(=O)(O)O |
| 105 | O=P(O)(O)C(Nc1ncc(Cl)cc1Cl)P(=O)(O)O |
| 101 | O=P(O)(O)C(Nc1ccc(Cl)cn1)P(=O)(O)O |
| 88.7 | Cc1cccc(NC(P(=O)(O)O)P(=O)(O)O)n1 |
| 92 | O=P(O)(O)C(Nc1ncc(Br)cc1Br)P(=O)(O)O |
| 109 | O=P(O)(O)C(Nc1cccnc1)P(=O)(O)O |
| 114 | O=P(O)(O)C(Nc1ccccn1)P(=O)(O)O |
| 99.4 | O=P(O)(O)C(Nc1ccc(Cl)nc1)P(=O)(O)O |
